Results: article PMC8358123 (International Journal for Parasitology: Drugs and Drug …, 2021)

Columns and labels:
[1] = system: T. cruzi Tulahuen CL2 β-galactosidase strain; assay: In vitro activity against T. cruzi intracellular amastigotes in MRC-5SV2 cells; type: cell-based; conditions: Trypanosoma cruzi, MRC-5 SV2, 168 h, read-out: T. cruzi EC50
Outline: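 Nifurtimox-sensitive Tulahuen CL2 β-galactosidase parasites infected MRC-5SV2 fibroblasts in MEM with 200 mM L-glutamine, 16.5 mM NaHCO3 and 5% inactivated FCS, at 37 °C and 5% CO2. Wells held 4×10^3 cells and 4×10^4 parasites. Test compound was given as ten 4-fold dilutions (top 64 μM, <1% DMSO) for 7 days. CPRG was then added for 4 h at 37 °C and absorbance read at 540 nm. IC50 from % reduction versus untreated-infected controls; mean ± SEM, 2–4 experiments. Benznidazole reference.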

[2] = system: T. b. brucei (Squib 427 strain); assay: In vitro activity against T. b. brucei; type: cell-based; conditions: Trypanosoma brucei, read-out: T. b. bruc. EC50
[3] = system: T. b. rhodesiense (STIB-900 strain); assay: In vitro activity against T. b. rhodesiense; type: cell-based; conditions: Trypanosoma brucei, read-out: T. b. rhod. EC50
Outline: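 STIB-900 parasites, axenic in HMI-9 with 10% FBS at 37 °C and 5% CO2, seeded at 4×10^3 parasites/well. Test compound was given as ten 4-fold dilutions (top 64 μM, <1% DMSO). Growth period […], then resazurin added and fluorescence measured after 24 h. IC50 from a sigmoid variable-slope fit versus untreated controls; mean ± SEM, 2–4 experiments. Suramin as reference.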

[4] = MRC-5SV2 cytotoxicity; type: cell-based, human; conditions: human, MRC-5SV2 cells, MRC-5 CC50, MRC-5SV2 cells, 3 days incubation
Outline: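 MRC-5SV2 cells (3×10^4 cells/mL) in MEM with Earl's salts, L-glutamine, NaHCO3 and 5% inactivated FCS, at 37 °C and 5% CO2. Exposure to test compound (ten 4-fold dilutions, top 64 μM, <1% DMSO) lasted 3 days. Resazurin was then added for 4 h at 37 °C, with fluorescence read at ex 550/em 590 nm. CC50 from % reduction relative to untreated (100%) and medium-only (0%) controls.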

[5] = PMM cytotoxicity; type: cell-based, mouse; conditions: Swiss, mouse, PMM CC50, primary peritoneal mouse macrophages

SMILES | EC50 [1] [µM] | EC50 [2] [µM] | EC50 [3] [µM] | CC50 at 3 days [4] [µM] | CC50 at 5 days [5] [µM]
Cc1ncnc2c1c(/C=C/c1ccccc1)cn2[C@@H]1O[C@H](CO)[C@@H](O)[C@H]1O [compound 35] | 1.94 ± 0.09 | 6.19 ± 0.57 | 4.54 ± 0.93 | 26.6 ± 1.42 | 32
CCCCC#Cc1cn([C@@H]2O[C@H](CO)[C@@H](O)[C@H]2O)c2ncnc(C)c12 [compound 27] | 2.08 | 0.52 | 1.19 | 7.58 | 8
CCCCCc1cn([C@@H]2O[C@H](CO)[C@@H](O)[C@H]2O)c2ncnc(C)c12 [compound 26] | > 64 | > 64 | > 64 | > 64 | > 64
Cc1ncnc2c1c(C1=CCOCC1)cn2[C@@H]1O[C@H](CO)[C@@H](O)[C@H]1O [compound 20] | 2.87 ± 0.28 | 12.3 ± 2.45 | 9.75 ± 0.02 | > 64 | > 64
C=Cc1cn([C@@H]2O[C@H](CO)[C@@H](O)[C@H]2O)c2ncnc(C)c12 [compound 12] | 6.95 ± 1.29 | 2.73 ± 0.28 | 2.2 ± 0.11 | > 64 | > 64
CCc1cn([C@@H]2O[C@H](CO)[C@@H](O)[C@H]2O)c2ncnc(OC)c12 [compound 41] | > 64 | 0.47 ± 0.01 | 1.31 ± 0.44 | > 64 | > 64
Cc1ncnc2c1c(CC(C)C)cn2[C@@H]1O[C@H](CO)[C@@H](O)[C@H]1O [compound 30] | > 64 | > 64 | > 64 | > 64 | > 64
CCCCCCc1cn([C@@H]2O[C@H](CO)[C@@H](O)[C@H]2O)c2ncnc(C)c12 [compound 28] | 42.1 | > 64 | > 64 | > 64 | > 64
CCCC#Cc1cn([C@@H]2O[C@H](CO)[C@@H](O)[C@H]2O)c2ncnc(C)c12 [compound 25] | 20.4 ± 0.39 | 0.89 ± 0.21 | 0.37 ± 0.08 | > 64 | > 64
Cc1ncnc2c1c(C1CCCCC1)cn2[C@@H]1O[C@H](CO)[C@@H](O)[C@H]1O [compound 19] | > 64 | > 64 | > 64 | > 64 | > 64
Cc1ncnc2c1c(-c1ccccc1)cn2[C@@H]1O[C@H](CO)[C@@H](O)[C@H]1O [compound 24] | 40.3 | > 64 | > 64 | > 64 | > 64
Cc1ncnc2c1c(CCc1ccccc1)cn2[C@@H]1O[C@H](CO)[C@@H](O)[C@H]1O [compound 36] | 40.3 | > 64 | 38.7 | > 64 | > 64
C=C(C)c1cn([C@@H]2O[C@H](CO)[C@@H](O)[C@H]2O)c2ncnc(C)c12 [compound 14] | 5.04 | 0.5 | < 0.25 | 1.49 | > 64
Cc1ncnc2c1c(C1CCOCC1)cn2[C@@H]1O[C@H](CO)[C@@H](O)[C@H]1O [compound 21] | 3.98 ± 0.94 | 15.1 ± 1.02 | 12 ± 1.75 | > 64 | > 64
Cc1ncnc2c1c(SC(F)(F)F)cn2[C@@H]1O[C@H](CO)[C@@H](O)[C@H]1O [compound 11] | 30.9 | > 64 | > 64 |  | > 64
Cc1cn([C@@H]2O[C@H](CO)[C@@H](O)[C@H]2O)c2ncnc(C)c12 [compound 9] | 1.54 ± 0.52 | 0.82 ± 0.32 | 0.45 ± 0.08 | > 64 | > 64
Cc1ncnc2c1c(C1=CCCC1)cn2[C@@H]1O[C@H](CO)[C@@H](O)[C@H]1O [compound 16] | > 64 | > 64 | > 64 | > 64 | > 64
Cc1ncnc2c1c(CCC1CC1)cn2[C@@H]1O[C@H](CO)[C@@H](O)[C@H]1O [compound 34] | > 64 | > 64 | > 64 | > 64 | > 64
CCc1cn([C@@H]2O[C@H](CO)[C@@H](O)[C@H]2O)c2ncncc12 [compound 38] | 5.38 | 1.54 | 1.73 | > 64 | > 64
Cc1ncnc2c1c(C1CCCC1)cn2[C@@H]1O[C@H](CO)[C@@H](O)[C@H]1O [compound 17] | 48.9 | > 64 | 53.6 | > 64 | > 64
Cc1ncnc2c1c(C1=CCCCC1)cn2[C@@H]1O[C@H](CO)[C@@H](O)[C@H]1O [compound 18] | > 64 | > 64 | > 64 | > 64 | > 64
Cc1ncnc2c1c(Br)cn2[C@@H]1O[C@H](CO)[C@@H](O)[C@H]1O [compound 8] | 5.28 | > 64 | 3.84 | 39.6 | 32
Cc1ncnc2c1c(C#CC1CC1)cn2[C@@H]1O[C@H](CO)[C@@H](O)[C@H]1O [compound 33] | 4.59 ± 0.89 | 1.36 ± 0.41 | 0.34 ± 0.11 | 27.5 ± 19 | > 64
Cc1ncnc2c1c(C#CC(C)C)cn2[C@@H]1O[C@H](CO)[C@@H](O)[C@H]1O [compound 31] | > 64 | 23.5 | 16 | > 64 | > 64
Cc1ncnc2c1c(C(C)C)cn2[C@@H]1O[C@H](CO)[C@@H](O)[C@H]1O [compound 15] | 29.1 | 0.67 | 0.51 | 0.3 | > 64
Cc1ncnc2c1c(F)cn2[C@@H]1O[C@H](CO)[C@@H](O)[C@H]1O [compound 6] | < 0.25 | 0.41 | < 0.25 | 0.3 | 32
CCc1cn([C@@H]2O[C@H](CO)[C@@H](O)[C@H]2O)c2ncnc(CC)c12 [compound 37] | > 64 | 2.03 | 2.02 | 20.2 | > 64
CCc1cn([C@@H]2O[C@H](CO)[C@@H](O)[C@H]2O)c2nc[nH]c(=O)c12 [compound 40] | > 64 | 48.5 | 40.3 | > 64 | > 64
Cc1ncnc2c1c(CCC(C)C)cn2[C@@H]1O[C@H](CO)[C@@H](O)[C@H]1O [compound 32] | > 64 | > 64 | 4 | > 64 | > 64
CC(C)=Cc1cn([C@@H]2O[C@H](CO)[C@@H](O)[C@H]2O)c2ncnc(C)c12 [compound 29] | > 64 | > 64 | > 64 | > 64 | > 64
